Experimental findings from ChEMBL document CHEMBL1131239, “Orally active benzamide antipsychotic agents with affinity for dopamine D2, serotonin 5-HT1A, and adrenergic alpha1 receptors” (J Med Chem, 1998) are described below.

Assay [1] concerns the target T1, 5-hydroxytryptamine receptor 1A (Rattus norvegicus, UniProt P19327).
T1 sequence (P19327 whole entry): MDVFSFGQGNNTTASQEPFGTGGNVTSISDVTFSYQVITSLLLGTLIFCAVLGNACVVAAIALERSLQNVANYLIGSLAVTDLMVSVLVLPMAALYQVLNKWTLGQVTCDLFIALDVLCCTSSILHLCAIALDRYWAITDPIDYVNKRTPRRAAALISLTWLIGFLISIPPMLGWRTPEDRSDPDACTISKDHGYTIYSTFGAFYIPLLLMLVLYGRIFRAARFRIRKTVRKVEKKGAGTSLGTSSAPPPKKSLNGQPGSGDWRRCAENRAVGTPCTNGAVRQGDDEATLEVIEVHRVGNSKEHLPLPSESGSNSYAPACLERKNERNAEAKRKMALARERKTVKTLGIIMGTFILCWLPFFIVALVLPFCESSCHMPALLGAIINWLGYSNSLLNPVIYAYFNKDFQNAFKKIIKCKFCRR
The assay is described as follows: Compound was evaluated for its binding affinity against 5-hydroxytryptamine 1A receptor from rat cerebral cortex. The assay is classed as tissue-based.

Assay [2] relates to Rattus norvegicus. The assay is described as follows: compound was tested for antipsychotic activity by conditioned avoidance response(CAR) assay in rats with a pretreatment period of 60 min upon peroral administration at a concentration of 20 mg/kg. To be noted: route oral. The assay is classed as functional. Put shortly:
(§1)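 Trained rats (N = 4) were run in 1-h sessions on two consecutive days, with the experimenter blind to drug and dose. Fed rats had food and water until placed in the test chambers. Fasted rats had no food overnight before the experiment.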

In assay [3] the test system is Rattus norvegicus. As to the kind of experiment: compound was tested for antipsychotic activity by conditioned avoidance response(CAR) assay in rats with a pretreatment period of 30 min upon intra peritoneal administration at a concentration of 5 mg/kg. The assay is classed as functional. The method in brief:
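Rat conditioned avoidance test modified from Martin et al. Trained rats (N = 4) were run in 1-h sessions on two consecutive days. Fed animals had food and water until placed in the test chambers. Dosing was ip with 30 min pretreatment, and activity was expressed as percent inhibition at the stated dose.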

Assay [4] deals with Rattus norvegicus. As to the kind of experiment: compound was tested for antipsychotic activity by conditioned avoidance response(CAR) assay in rats with a pretreatment period of 30 min upon intra peritoneal administration at a concentration of 1 mg/kg. The assay is classed as functional. Put shortly:
as §1

Assay [5] concerns the target T2, Adrenergic receptor alpha-1 (Rattus norvegicus, UniProt P15823+P23944+P43140).
T2 sequence (P15823 whole entry): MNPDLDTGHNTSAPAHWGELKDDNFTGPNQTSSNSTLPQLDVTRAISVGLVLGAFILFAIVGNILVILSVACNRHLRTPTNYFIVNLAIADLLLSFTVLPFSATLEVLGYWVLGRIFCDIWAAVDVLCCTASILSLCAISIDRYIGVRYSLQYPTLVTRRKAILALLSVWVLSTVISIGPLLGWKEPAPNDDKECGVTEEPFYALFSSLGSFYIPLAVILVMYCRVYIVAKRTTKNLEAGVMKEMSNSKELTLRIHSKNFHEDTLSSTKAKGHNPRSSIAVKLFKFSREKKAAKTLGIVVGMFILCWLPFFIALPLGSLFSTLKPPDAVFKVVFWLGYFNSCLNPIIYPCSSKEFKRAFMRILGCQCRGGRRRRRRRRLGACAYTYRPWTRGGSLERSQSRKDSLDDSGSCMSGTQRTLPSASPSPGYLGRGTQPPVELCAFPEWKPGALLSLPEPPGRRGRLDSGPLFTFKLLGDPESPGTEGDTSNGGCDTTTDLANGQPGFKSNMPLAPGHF
T2 sequence (P23944 whole entry): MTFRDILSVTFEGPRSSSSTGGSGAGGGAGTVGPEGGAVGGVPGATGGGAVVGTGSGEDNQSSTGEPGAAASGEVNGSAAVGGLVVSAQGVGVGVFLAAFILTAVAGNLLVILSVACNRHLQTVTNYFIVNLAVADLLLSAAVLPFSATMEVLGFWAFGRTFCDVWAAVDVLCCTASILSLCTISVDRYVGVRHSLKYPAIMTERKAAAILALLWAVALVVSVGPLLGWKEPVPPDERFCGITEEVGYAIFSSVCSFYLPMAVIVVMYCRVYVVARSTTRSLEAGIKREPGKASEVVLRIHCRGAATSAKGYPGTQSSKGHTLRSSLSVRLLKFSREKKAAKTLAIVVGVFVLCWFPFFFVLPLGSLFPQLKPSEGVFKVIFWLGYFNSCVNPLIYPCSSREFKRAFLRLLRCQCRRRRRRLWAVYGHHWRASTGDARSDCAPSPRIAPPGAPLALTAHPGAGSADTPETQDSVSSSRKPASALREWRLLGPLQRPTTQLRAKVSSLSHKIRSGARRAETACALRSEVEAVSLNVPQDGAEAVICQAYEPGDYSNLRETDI
T2 sequence (P43140 whole entry): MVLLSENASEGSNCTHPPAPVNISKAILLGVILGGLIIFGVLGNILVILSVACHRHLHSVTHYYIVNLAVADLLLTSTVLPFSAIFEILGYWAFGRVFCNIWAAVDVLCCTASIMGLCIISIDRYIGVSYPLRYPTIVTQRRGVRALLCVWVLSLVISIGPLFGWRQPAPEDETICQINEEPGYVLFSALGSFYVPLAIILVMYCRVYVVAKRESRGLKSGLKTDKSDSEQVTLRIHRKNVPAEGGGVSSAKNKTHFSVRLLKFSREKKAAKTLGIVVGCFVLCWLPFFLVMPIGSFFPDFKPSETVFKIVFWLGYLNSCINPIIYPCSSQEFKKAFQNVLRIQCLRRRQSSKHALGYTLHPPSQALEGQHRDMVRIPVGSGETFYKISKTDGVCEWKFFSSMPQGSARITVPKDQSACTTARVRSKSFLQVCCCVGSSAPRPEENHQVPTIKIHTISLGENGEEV
As to the kind of experiment: Binding affinity against Alpha-1 adrenergic receptor from rat cerebral cortex. Format: tissue-based.

The test system of assay [6] is Rattus norvegicus. The assay is described as follows: compound was tested for antipsychotic activity by conditioned avoidance response(CAR) assay in rats with a pretreatment period of 30 min upon intra peritoneal administration at a concentration of 15 mg/kg. The assay is classed as functional. The method in brief: as §1
The test system of assay [7] is Rattus norvegicus. The assay is described as follows: Percent catalepsy in male Spargue-Dawley rat at pretreatment time 60 mins and administered ip at dose 50 mg/kg. To be noted: route intraperitoneal. The assay is classed as functional. The method in brief:
(§2)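 Catalepsy in rats, groups of five per drug treatment, scored blind to drug and dose. Each session included a saline or vehicle negative control and a haloperidol 2 mg/kg positive control. Deaths during the experiment were recorded in the catalepsy column as number dead out of five.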

For assay [8], the system named is Rattus norvegicus. The assay is described as follows: Percent catalepsy in male Spargue-Dawley rat at pretreatment time 240 mins and when administered ip at dose 100 mg/kg (3/5L denotes that three rats out of five died during the course of experiment). To be noted: route intraperitoneal. The assay is classed as functional. Put shortly: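 Catalepsy scored in groups of five rats per drug treatment, with the experimenter blind to drug and dose, in a quiet room. Each session included two control groups: saline (or vehicle) as negative control and haloperidol 2 mg/kg as positive control. Deaths during the experiment were recorded as lethality (e.g., 3/5L) in place of percent catalepsy.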

For assay [9], the system named is Rattus norvegicus. The assay is described as follows: compound was tested for antipsychotic activity by conditioned avoidance response(CAR) assay in rats with a pretreatment period of 60 min upon peroral administration. Format: functional. To be noted: po. The method in brief: as §1
The test system of assay [10] is Rattus norvegicus. The assay is described as follows: Percent catalepsy in male Spargue-Dawley rat at pretreatment time 240 mins and when administered po at dose 250 mg/kg. The assay is classed as functional. The method in brief:
as §2

Assay [11] concerns Rattus norvegicus. The assay is described as follows: compound was tested for antipsychotic activity by conditioned avoidance response(CAR) assay in rats with a pretreatment period of 30 min upon peroral administration. Format: functional. To be noted: po. The method in brief:
as §1

The subject of assay [12] is Rattus norvegicus. As to the kind of experiment: compound was tested for antipsychotic activity by conditioned avoidance response(CAR) assay in rats with a pretreatment period of 30 min upon intra peritoneal administration. The assay is classed as functional. Put shortly:
as §1

In assay [13] the test system is Rattus norvegicus. As to the kind of experiment: compound was tested for antipsychotic activity by conditioned avoidance response(CAR) assay in rats with a pretreatment period of 120 min upon peroral administration. Format: functional. To be noted: po. The method in brief: as §1
In assay [14] the test system is Rattus norvegicus. As to the kind of experiment: Percent catalepsy in male Spargue-Dawley rat at pretreatment time 60 mins and when administered ip at dose 50 mg/kg. The assay is classed as functional. To be noted: route intraperitoneal. The method in brief:
as §2

The test system of assay [15] is Rattus norvegicus. The assay is described as follows: Percent catalepsy in male Spargue-Dawley rat at pretreatment time 60 mins and when administered po at dose 250 mg/kg. Format: functional. The method in brief:
as §2

Assay [16] deals with Rattus norvegicus. As to the kind of experiment: Percent catalepsy in male Spargue-Dawley rat at pretreatment time 240 mins and when administered ip at dose 50 mg/kg. To be noted: route intraperitoneal. Format: functional. Put shortly:
as §2

The subject of assay [17] is Rattus norvegicus. As to the kind of experiment: compound was tested for antipsychotic activity by conditioned avoidance response(CAR) assay in rats with a pretreatment period of 60 min upon peroral administration. Values in brackets indicates 95% confidence limits for ED50. Format: functional. To be noted: po. Put shortly:
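Rats trained in conditioned avoidance were run in a 1-h session on two consecutive days (N = 4). The read-out was reduction of the conditioned response to a disagreeable stimulus. Oral dosing was 60 min before testing. Fed rats had food and water until placed in the test chambers; fasted rats had no food overnight before the experiment.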

Assay [18] has as its system Rattus norvegicus. As to the kind of experiment: compound was tested for antipsychotic activity by conditioned avoidance response(CAR) assay in rats with a pretreatment period of 60 min upon peroral administration. Format: functional. To be noted: po. Put shortly:
as §1

In assay [19] the test system is Rattus norvegicus. As to the kind of experiment: Percent catalepsy in male Spargue-Dawley rat at pretreatment time 240 mins and administered ip at dose 50 mg/kg. Format: functional. To be noted: route intraperitoneal. The method in brief:
as §2

Regarding `CC(=O)N(C)C(=O)c1cccc(CN2CCN(c3ccccc3OC(C)C)CC2)c1`, the Ki in assay [1] came to 3.3 nM; in assay [5] it was 388 nM. Besides, in the assay on Rattus norvegicus [2], the inhibition in vivo at 20 mg/kg was -1.6%. The inhibition in vivo at 5 mg/kg in the assay on Rattus norvegicus [3] is -94.5%. The inhibition in vivo at 1 mg/kg in the assay with Rattus norvegicus [4] is -9.6%.

As to `CC(C)Oc1ccccc1N1CCN(CCCCc2ccc(C(=O)N3CCCCC3)cc2)CC1`, the inhibition in vivo at 15 mg/kg in the assay on Rattus norvegicus [6] was -95.3%. In assay [5], this compound came in with a Ki of 284 nM.

For the compound `CC(C)Oc1ccccc1N1CCN(CCc2ccc(C(=O)N3CCCCC3)cc2)CC1`, the Ki in assay [1] was 2.5 nM; in assay [5], 2.1 nM. Besides, in the assay with Rattus norvegicus [6], the inhibition in vivo at 15 mg/kg was -98.2%. Further, in the assay on Rattus norvegicus [4], the inhibition in vivo at 1 mg/kg was -1.1%.

Turning to `COc1ccccc1N1CCN(Cc2cccc(C(=O)N3CCCCCC3)c2)CC1`, the Ki in [1] was found to be 0.46 nM; in assay [5], 4.7 nM. Moreover, the inhibition in vivo at 5 mg/kg in the assay with Rattus norvegicus [3] was -94.6%. For the same compound, in the assay with Rattus norvegicus [7], the Catalepsy was determined as 70%.

Regarding `CC(C)Oc1ccccc1N1CCN(Cc2cccc(C(=O)N3CCCCCC3)c2)CC1`, the Catalepsy with Rattus norvegicus [8] turned out to be 0%; with Rattus norvegicus [10], 15.5%; with Rattus norvegicus [14] it was 27.8%; with Rattus norvegicus [15] it was 32.5%; in the assay with Rattus norvegicus [16] it was 24.1%. Moreover, the Ki in [1] was 0.6 nM; in [5], 2.1 nM. Besides, the ED50 in the assay with Rattus norvegicus [9] was determined as 11.9 mg/kg; in the assay on Rattus norvegicus [11], 3.32 mg/kg; in the assay on Rattus norvegicus [12], 0.85 mg/kg; in the assay with Rattus norvegicus [13], 15.4 mg/kg.

For `CN1CCN(C2=Nc3cc(Cl)ccc3Nc3ccccc32)CC1` [CLOZAPINE], the ED50 with Rattus norvegicus [11] turned out to be 9.3 mg/kg.

As to `O=C(CCCN1CCC(O)(c2ccc(Cl)cc2)CC1)c1ccc(F)cc1` [HALOPERIDOL], the ED50 in the assay on Rattus norvegicus [17] worked out at 0.31 mg/kg.

On to `CC(C)Oc1ccccc1N1CCN(Cc2cccc(C(=O)N3CCCCC3)c2)CC1` [MAZAPERTINE], for which the ED50 with Rattus norvegicus [18] amounted to 11 mg/kg; in the assay with Rattus norvegicus [9] it was 3.35 mg/kg; with Rattus norvegicus [11], 14.5 mg/kg; with Rattus norvegicus [13], 26 mg/kg. The figures for the Catalepsy in the assay with Rattus norvegicus [7] and in the assay with Rattus norvegicus [19] were 32.4% and 47.8%, respectively.

Usually Ki stands for a measure of affinity in units of concentration, obtained from inhibition or displacement. A higher Ki goes with lower affinity. Broadly, the inhibition in vivo is the relative decrease from the control value, in per cent. In general, ED50 refers to the dose at which the effect has come halfway, by size or by number of responders.
